These results are taken from ChEMBL document CHEMBL2401652 (J Med Chem, 2013).

The test system of series [1] is PANC-1. Kind of series: Induction of apoptosis in human PANC1 cells assessed as PARP cleavage at 50 uM after 24 hrs by Western blot analysis. Format: functional, cell-based. The procedure, abridged:
(§1)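 Cells (1.5 × 10^6) treated 24 h at 25 or 50 μM; 50 μg protein per lane on 10% SDS-PAGE, nitrocellulose, 2% TBS-BSA block, primary antibody overnight at 4 °C, HRP secondary, ECL detection; β-actin loading control; untreated controls in parallel.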
On the technique in general: Immunoblotting shows a protein as a band on a membrane.

A further series relates to A549. Kind of series: Cytotoxicity against human A549 cells assessed as growth inhibition after 24 hrs by MTT assay. In kind it is functional, cell-based. A digest of the protocol: (§2)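 Log-phase cells (1 × 10^4 per well) treated 24 h with 0–30 μM at 37 °C, 5% CO2, in triplicate; MTT added for final 3 h; vehicle 0.15% ethanol; IC50 from three separate days, mean ± SE.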

For series [2], the system named is T98G. Kind of series: Induction of apoptosis in human T98G cells assessed as procaspase-9 cleavage at 50 uM after 24 hrs by Western blot analysis. In kind it is functional, cell-based. The procedure, abridged:
(§3)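 Cells (1.5 × 10^6) exposed 24 h to compound (25 or 50 μM). 50 μg protein per lane resolved on 10% SDS-PAGE and transferred to nitrocellulose. Membrane blocked in 2% TBS-BSA, then probed with primary antibody overnight at 4 °C and HRP secondary. Detection by ECL, with β-actin as loading control. Untreated control run in parallel.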

The subject of series [3] is PANC-1. The series is described as follows: Downregulation of Bcl-xL expression in human PANC1 cells at 50 uM after 24 hrs by Western blot analysis. In kind it is functional, cell-based. A digest of the protocol: as §1
Series [4] deals with PANC-1. The series is described as follows: Induction of apoptosis in human PANC1 cells assessed as procaspase-7 cleavage at 50 uM after 24 hrs by Western blot analysis. Format: functional, cell-based. A digest of the protocol:
as §1

Series [5] has as its system T98G. Kind of series: Induction of apoptosis in human T98G cells assessed as PARP cleavage at 50 uM after 24 hrs by Western blot analysis. Format: functional, cell-based. A digest of the protocol:
as §3

Series [6] deals with T98G. Kind of series: Induction of apoptosis in human T98G cells assessed as induction of DNA damage at 20 uM after 24 hrs by comet assay relative to untreated control. Format: functional. A digest of the protocol: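 T98G cells (1 × 10^5) treated 24 h with 0 or 20 μM. About 20000 cells embedded in 0.5% low-melting agarose and lysed overnight at 4 °C at pH 10. Alkaline electrophoresis (pH 13) for 30 min at 300 mA at 4 °C, then ethidium bromide staining. Tail length (nucleus centre to tail tip) from ≥20 comets, reported as mean ± SD.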

In series [7] the test system is PANC-1. The series is described as follows: Cytotoxicity against human PANC1 cells assessed as growth inhibition after 24 hrs by MTT assay. In kind it is functional, cell-based. A digest of the protocol: as §2
In general terms: Tetrazolium assays rely on reduction of a dye to a coloured formazan, in cell work by metabolically active cells.

For series [8], the system named is PANC-1. The series is described as follows: Induction of apoptosis in human PANC1 cells assessed as procaspase-8 cleavage at 50 uM after 24 hrs by Western blot analysis. In kind it is functional, cell-based. The procedure, abridged:
as §1

Series [9] has as its system PANC-1. Kind of series: Induction of apoptosis in human PANC1 cells assessed as procaspase-9 cleavage at 50 uM after 24 hrs by Western blot analysis. Format: functional, cell-based. A digest of the protocol: as §3
Series [10] relates to T98G. Kind of series: Induction of apoptosis in human T98G cells assessed as procaspase-8 cleavage at 50 uM after 24 hrs by Western blot analysis. Format: functional, cell-based. A digest of the protocol: as §3
Series [11] relates to T98G. Kind of series: Downregulation of Bcl-xL expression in human T98G cells at 50 uM after 24 hrs by Western blot analysis. In kind it is functional, cell-based. The procedure, abridged: as §1
Series [12] has as its system T98G. Kind of series: Induction of apoptosis in human T98G cells assessed as procaspase-7 cleavage at 50 uM after 24 hrs by Western blot analysis. Format: functional, cell-based. A digest of the protocol:
as §3

The test system of series [13] is T98G. Kind of series: Cytotoxicity against human T98G cells assessed as growth inhibition after 24 hrs by MTT assay. Format: functional, cell-based. A digest of the protocol:
as §2

The next series has as its system K562. The series is described as follows: Cytotoxicity against human K562 cells assessed as growth inhibition after 24 hrs by MTT assay. Format: functional, cell-based. The procedure, abridged: as §2
The test system of another series is HCT-116. The series is described as follows: Cytotoxicity against human HCT116 cells assessed as growth inhibition after 24 hrs by MTT assay. Format: functional, cell-based. The procedure, abridged:
as §2

Series [14] relates to PANC-1. Kind of series: Downregulation of total Bid expression in human PANC1 cells at 50 uM after 24 hrs by Western blot analysis. In kind it is functional, cell-based. A digest of the protocol: as §1
A short description of series [15]: Binding affinity to DNA (unknown origin) at 100 uM after 2 hrs by UV-Vis absorption spectroscopic analysis. A digest of the protocol:
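DNA (100 μg/mL; stock 1.0 mg/mL in 50 mM Tris-HCl pH 7.5, 50 mM NaCl) with ligand fixed at 100 μM; incubated at 37 °C, then diluted six-fold; absorbance scanned 220–350 nm at 25 °C, 1 cm quartz cell; 260 nm band monitored.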

The test system of series [16] is T98G. The series is described as follows: Downregulation of total Bid expression in human T98G cells at 50 uM after 24 hrs by Western blot analysis. Format: functional, cell-based. The procedure, abridged:
as §1

Series [17] in a line: Binding affinity to DNA (unknown origin) assessed as induction of conformational changes at 300 uM after 2 hrs by CD spectrometric analysis. The procedure, abridged: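 DNA at 1000 μg/mL in 50 mM Tris-HCl, pH 7.5, incubated with ligand for 2 h at 37 °C, then CD spectra recorded at 25 °C. Conformational change was judged from the 275 nm band (base stacking) and the 245 nm band (B-conformation).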

In series [18] the test system is PANC-1. Kind of series: Induction of apoptosis in human PANC1 cells assessed as PARP cleavage at 25 uM after 24 hrs by Western blot analysis. In kind it is functional, cell-based. The procedure, abridged:
as §1

Series [19] relates to U-373MG ATCC. The series is described as follows: Cytotoxicity against human U373MG cells assessed as induction of morphological changes at 30 uM after 12 hrs by phase contrast microscopic analysis. Format: functional, cell-based. A digest of the protocol: (§4)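 U373MG glioma cells exposed to 30 μM for 3 or 12 h; shape and density examined by phase contrast microscopy against untreated cells.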

Series [20] has as its system PANC-1. The series is described as follows: Downregulation of total Bid expression in human PANC1 cells at 25 uM after 24 hrs by Western blot analysis. In kind it is functional, cell-based. A digest of the protocol: as §1
For series [21], the system named is T98G. The series is described as follows: Induction of apoptosis in human T98G cells assessed as procaspase-7 cleavage at 25 uM after 24 hrs by Western blot analysis. In kind it is functional, cell-based. A digest of the protocol: as §3
Series [22] has as its system T98G. The series is described as follows: Induction of apoptosis in human T98G cells assessed as PARP cleavage at 25 uM after 24 hrs by Western blot analysis. Format: functional, cell-based. The procedure, abridged: as §3
In series [23] the test system is T98G. The series is described as follows: Downregulation of Bcl-xL expression in human T98G cells at 25 uM after 24 hrs by Western blot analysis. Format: functional, cell-based. A digest of the protocol:
as §1

For series [24], the system named is T98G. Kind of series: Induction of apoptosis in human T98G cells assessed as procaspase-9 cleavage at 25 uM after 24 hrs by Western blot analysis. Format: functional, cell-based. The procedure, abridged:
as §3

Series [25] has as its system PANC-1. Kind of series: Induction of apoptosis in human PANC1 cells assessed as procaspase-9 cleavage at 25 uM after 24 hrs by Western blot analysis. Format: functional, cell-based. A digest of the protocol: as §3
In series [26] the test system is PANC-1. The series is described as follows: Induction of apoptosis in human PANC1 cells assessed as procaspase-7 cleavage at 25 uM after 24 hrs by Western blot analysis. Format: functional, cell-based. The procedure, abridged: as §1
Series [27] relates to PANC-1. The series is described as follows: Induction of apoptosis in human PANC1 cells assessed as procaspase-8 cleavage at 25 uM after 24 hrs by Western blot analysis. Format: functional, cell-based. A digest of the protocol: as §1
The subject of series [28] is T98G. Kind of series: Downregulation of total Bid expression in human T98G cells at 25 uM after 24 hrs by Western blot analysis. In kind it is functional, cell-based. A digest of the protocol: as §1
In series [29] the test system is PANC-1. The series is described as follows: Downregulation of Bcl-xL expression in human PANC1 cells at 25 uM after 24 hrs by Western blot analysis. Format: functional, cell-based. The procedure, abridged: as §1
In series [30] the test system is T98G. The series is described as follows: Induction of apoptosis in human T98G cells assessed as procaspase-8 cleavage at 25 uM after 24 hrs by Western blot analysis. In kind it is functional, cell-based. The procedure, abridged: as §3
Series [31] relates to U-373MG ATCC. The series is described as follows: Cytotoxicity against human U373MG cells assessed as induction of morphological changes at 30 uM after 3 hrs by phase contrast microscopic analysis. In kind it is functional, cell-based. The procedure, abridged:
as §4

In series [32] the test system is U-373MG ATCC. Kind of series: Cytotoxicity against human U373MG cells assessed as induction of morphological changes at 30 uM up to 24 hrs by phase contrast microscopic analysis. In kind it is functional, cell-based.
Series [33] can be described thus: Cytotoxicity against human HEK293T cells assessed as cell viability at 60 uM after 24 hrs by MTT assay relative to control. Format: cell-based, HEK-293T. The conditions noted are these: read-out: Activity. The procedure, abridged: (§5)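 Vero and HEK-293T normal cells (1 × 10^4 per well) exposed 24 h to 0, 15, 30, 45, 60 μM at 37 °C, 5% CO2, triplicate; MTT added 3 h; viability relative to vehicle control (0.15% ethanol).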

Series [34] can be described thus: Cytotoxicity against african green monkey Vero cells assessed as cell viability at 60 uM after 24 hrs by MTT assay relative to control. Format: cell-based. The settings on record: chlorocebus sabaeus, read-out: Activity. The procedure, abridged:
as §5

Molecules are shown by their SMILES. Active and inactive are the calls of the source. No cut-off for these calls is given here. A value given as a limit tells only on which side of the number the result lay.

Consider `CC(C)=CCC[C@]1(C)C=Cc2c(c(C)cc3c4ccccc4n(C)c23)O1`, for which the outcome with PANC-1 [1], in the series on T98G [2], with PANC-1 [3], with PANC-1 [4], with T98G [5] and with T98G [6] was inactive. Further, the outcome in the series with PANC-1 [8], in the series on PANC-1 [9], in the series on T98G [10], with T98G [11], in the series on T98G [12] and with PANC-1 [14] was inactive. In addition, in the series on T98G [16], the result was inactive. For the same molecule, the “growth inhibition (GI)” value with A549, in the series with PANC-1 [7], in the series with T98G [13], in the series on K562 and in the series on HCT-116 was “Active” throughout. Moreover, in series [15], the outcome was Active.
For the molecule `CC[n+]1c(-c2ccccc2)c2cc(N)ccc2c2ccc(N)cc21`, in series [17], the outcome was Active.
Take `COc1ccc2c(c1)[nH]c1c3c(c(C)cc12)O[C@](C)(CCC=C(C)C)C=C3`: the “growth inhibition (GI)” value in the series on A549, in the series with PANC-1 [7], with T98G [13], in the series on K562 and with HCT-116 was “Active” each time. Moreover, the result in the series with PANC-1 [18], with U-373MG ATCC [19], in the series on PANC-1 [20], in the series with T98G [21], with T98G [22] and with T98G [23] was inactive. The result in the series on T98G [24], with T98G [6], in the series with PANC-1 [25], in the series with PANC-1 [26], in the series with PANC-1 [27] and in the series on T98G [28] was inactive. In addition, the outcome in the series on PANC-1 [29] and in the series with T98G [30] was inactive. In series [15], the outcome was Active.
On to `CC(=O)Oc1ccc2c(c1)[nH]c1c3c(c(C)cc12)O[C@](C)(CCC=C(C)C)C=C3`, for which the “growth inhibition (GI)” value in the series on A549, in the series with PANC-1 [7], with T98G [13], in the series on K562 and in the series with HCT-116 was “Active” throughout. Also, the outcome in the series on U-373MG ATCC [19] and in the series with U-373MG ATCC [32] was Active. Moreover, the outcome with U-373MG ATCC [31] was inactive.
As to `CC(C)=CCCC1(C)C=Cc2c(c(C)cc3c2[nH]c2cc(O)ccc23)O1` (stereo not given) [MAHANINE], the viability at 24 h, 60 µM in series [33] is > 65%; in series [34], > 85%.
